Measured values published in ChEMBL document CHEMBL3526053, “Species-dependent uptake of glycylsarcosine but not oseltamivir in Pichia pastoris expressing the rat, mouse, and human intestinal peptide transporter PEPT1” (Drug Metab Dispos, 2012).
Blank lines part the entries; values can stand above or below the molecule they belong to. Non-standard residues stand in square brackets, D forms with d. Residues, ends and D or L forms follow the SMILES beside them. Sar = CNCC(=O)O

Assays:
[1] = test system: PEPT1; experiment: Drug uptake in Xenopus laevis oocytes expressing chicken PEPT1 measured at pH 6 and -60 mV by two-electrode voltage-clamp electrophysiology; type: ADME, cell-based, Gallus gallus; details: Xenopus laevis oocytes expressing chicken PEPT1, pH 6
[2] = biological target: T1, Solute carrier family 15 member 1 (Oryctolagus cuniculus, UniProt P36836); experiment: Drug uptake in Xenopus laevis oocytes expressing rabbit PEPT1 measured at pH 5.5 and -60 mV by two-electrode voltage-clamp electrophysiology; type: ADME, cell-based
T1 sequence (P36836 whole entry): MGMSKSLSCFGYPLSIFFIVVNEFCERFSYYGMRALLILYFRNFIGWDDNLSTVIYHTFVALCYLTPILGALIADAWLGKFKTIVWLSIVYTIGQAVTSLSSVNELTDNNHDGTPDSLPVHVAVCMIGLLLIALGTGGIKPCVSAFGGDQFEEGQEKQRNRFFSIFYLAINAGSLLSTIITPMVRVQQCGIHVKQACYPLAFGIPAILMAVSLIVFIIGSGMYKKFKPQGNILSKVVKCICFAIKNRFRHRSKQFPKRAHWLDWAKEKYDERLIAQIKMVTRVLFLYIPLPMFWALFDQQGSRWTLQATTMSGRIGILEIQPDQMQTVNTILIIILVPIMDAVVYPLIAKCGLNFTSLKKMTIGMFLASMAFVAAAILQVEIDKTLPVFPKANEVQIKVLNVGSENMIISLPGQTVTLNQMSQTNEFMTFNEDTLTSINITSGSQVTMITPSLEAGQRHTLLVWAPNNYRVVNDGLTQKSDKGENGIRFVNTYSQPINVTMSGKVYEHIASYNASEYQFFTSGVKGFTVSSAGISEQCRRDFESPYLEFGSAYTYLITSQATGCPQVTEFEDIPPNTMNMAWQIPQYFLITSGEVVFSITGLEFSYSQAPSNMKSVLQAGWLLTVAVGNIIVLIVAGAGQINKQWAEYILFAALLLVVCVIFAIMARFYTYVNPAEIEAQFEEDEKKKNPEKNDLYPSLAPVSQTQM

[3] = test system: PEPT1; experiment: Drug uptake in human HeLa cells expressing monkey PEPT1 measured at pH 6; type: ADME, cell-based, Macaca mulatta; details: rhesus monkey, HeLa cells expressing monkey PEPT1, pH 6
[4] = test system: PEPT1; experiment: Drug uptake in Xenopus laevis oocytes expressing salmon PEPT1 measured at pH 6.5 and -60 mV by two-electrode voltage-clamp electrophysiology; type: ADME, cell-based; details: salmonidae, Xenopus laevis oocytes expressing salmon PEPT1, pH 6.5
[5] = test system: PEPT1; experiment: Drug uptake in CHO cells expressing pig PEPT1 measured at pH 6; type: ADME, cell-based, Sus scrofa; details: CHO cells expressing pig PEPT1, pH 6
[6] = test system: PEPT1; experiment: Ratio of Km for human recombinant PEPT1 expressed in Pichia pastoris GS115 to Km for mouse recombinant PEPT1 expressed in Pichia pastoris GS115; type: ADME; details: not told
[7] = test system: PEPT1; experiment: Drug uptake in Xenopus laevis oocytes expressing sheep PEPT1 measured at pH 5.5 and -60 mV by two-electrode voltage-clamp electrophysiology; type: ADME, cell-based, Ovis aries; details: Xenopus laevis oocytes expressing sheep PEPT1, pH 5.5
[8] = test system: PEPT1; experiment: Drug uptake in CHO cells expressing chicken PEPT1 measured at pH 6; type: ADME, cell-based, Gallus gallus; details: CHO cells expressing chicken PEPT1, pH 6
[9] = Ratio of Km for human recombinant PEPT1 expressed in Pichia pastoris GS115 to Km for rat recombinant PEPT1 expressed in Pichia pastoris GS115; type: ADME
[10] = substrate: CN(CC(=O)O)C(=O)CN; experiment: Activity at human recombinant PEPT1 expressed in Pichia pastoris GS115 after 30s by dual-channel liquid scintillation counting analysis; type: ADME
In short: (§1)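 [3H]GlySar concentration series 0.005-10 mM, 30-s uptake at 24°C in 100 mM potassium phosphate pH 6.5. Cells come from His+Mut+ GS115 transformants induced 20-24 h in methanol medium. Uptake is normalised to OD600. Data are fitted to Michaelis-Menten plus a first-order nonsaturable term (Kd), weighting unity. Parameters are mean ± SE (n=9).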

[11] = substrate: CN(CC(=O)O)C(=O)CN; experiment: Drug uptake in human HeLa cells expressing human PEPT1 measured at pH 6; type: ADME, cell-based
[12] = substrate: CN(CC(=O)O)C(=O)CN; experiment: Activity at mouse recombinant PEPT1 expressed in Pichia pastoris GS115 after 30s by dual-channel liquid scintillation counting analysis; type: ADME; in short: as §1
[13] = substrate: CN(CC(=O)O)C(=O)CN; experiment: Drug uptake in Xenopus laevis oocytes expressing mouse PEPT1 measured at pH 5.5 and -60 mV by two-electrode voltage-clamp electrophysiology; type: ADME, cell-based
[14] = substrate: CN(CC(=O)O)C(=O)CN; experiment: Drug uptake in Xenopus laevis oocytes expressing rat PEPT1 measured at pH 6; type: ADME, cell-based
[15] = substrate: CN(CC(=O)O)C(=O)CN; experiment: Activity at rat recombinant PEPT1 expressed in Pichia pastoris GS115 after 30s by dual-channel liquid scintillation counting analysis; type: ADME; in short: as §1

Km [1]: 470 µM
Km [2]: 1900 µM
Km [3]: 350 µM
Km [4]: 500 µM
Km [5]: 940 µM
Km [7]: 610 µM
Km [8]: 2600 µM
Ratio [9]: 5.4
Molecule: CN(CC(=O)O)C(=O)CN [GLYCYLSARCOSINE] (H-Gly-[Sar]-OH)
selectivity ratio [6]: 2.9

B1: Solute carrier family 15 member 1 (Homo sapiens) (protein)
chain: MGMSKSHSFFGYPLSIFFIVVNEFCERFSYYGMRAILILYFTNFISWDDNLSTAIYHTFVALCYLTPILGALIADSWLGKFKTIVSLSIVYTIGQAVTSVSSINDLTDHNHDGTPDSLPVHVVLSLIGLALIALGTGGIKPCVSAFGGDQFEEGQEKQRNRFFSIFYLAINAGSLLSTIITPMLRVQQCGIHSKQACYPLAFGVPAALMAVALIVFVLGSGMYKKFKPQGNIMGKVAKCIGFAIKNRFRHRSKAFPKREHWLDWAKEKYDERLISQIKMVTRVMFLYIPLPMFWALFDQQGSRWTLQATTMSGKIGALEIQPDQMQTVNAILIVIMVPIFDAVLYPLIAKCGFNFTSLKKMAVGMVLASMAFVVAAIVQVEIDKTLPVFPKGNEVQIKVLNIGNNTMNISLPGEMVTLGPMSQTNAFMTFDVNKLTRINISSPGSPVTAVTDDFKQGQRHTLLVWAPNHYQVVKDGLNQKPEKGENGIRFVNTFNELITITMSGKVYANISSYNASTYQFFPSGIKGFTISSTEIPPQCQPNFNTFYLEFGSAYTYIVQRKNDSCPEVKVFEDISANTVNMALQIPQYFLLTCGEVVFSVTGLEFSYSQAPSNMKSVLQAGWLLTVAVGNIIVLIVAGAGQFSKQWAEYILFAALLLVVCVIFAIMARFYTYINPAEIEAQFDEDEKKNRLEKSNPYFMSGANSQKQM
Km [10]: 860 µM
Km [11]: 290 µM

B2: Solute carrier family 15 member 1 (Mus musculus) (protein)
chain: MGMSKSRGCFGYPLSIFFIVVNEFCERFSYYGMRALLVLYFRNFLGWDDNLSTAIYHTFVALCYLTPILGALIADSWLGKFKTIVSLSIVYTIGQAVISVSSINDLTDHDHNGSPDSLPVHVALSMVGLALIALGTGGIKPCVSAFGGDQFEEGQEKQRNRFFSIFYLAINGGSLLSTIITPILRVQQCGIHSQQACYPLAFGVPAALMAVALIVFVLGSGMYKKFQPQGNIMGKVAKCIGFAIKNRFRHRSKAYPKREHWLDWAKEKYDERLISQIKMVTKVMFLYIPLPMFWALFDQQGSRWTLQATTMNGKIGAIEIQPDQMQTVNAILIVIMVPIVDAVVYPLIAKCGFNFTSLKKMTVGMFLASMAFVVAAIVQVEIDKTLPVFPGGNQVQIKVLNIGNNNMTVHFPGNSVTLAQMSQTDTFMTFDIDKLTSINISSSGSPGVTTVAHDFEQGHRHTLLVWNPSQYRVVKDGLNQKPEKGENGIRFVNTLNEMVTIKMSGKVYENVTSHNASGYQFFPSGEKQYTINTTAVAPTCLTDFKSSNLDFGSAYTYVIRRASDGCLEVKEFEDIPPNTVNMALQIPQYFLLTCGEVVFSVTGLEFSYSQAPSNMKSVLQAGWLLTVAVGNIIVLIVAGAGHFPKQWAEYILFASLLLVVCVIFAIMARFYTYINPAEIEAQFDEDEKKKGIGKENPYSSLEPVSQTNM
Km [12]: 300 µM
Km [13]: 750 µM

B3: Solute carrier family 15 member 1 (Rattus norvegicus) (protein)
chain: MGMSKSRGCFGYPLSIFFIVVNEFCERFSYYGMRALLVLYFRNFLGWDDDLSTAIYHTFVALCYLTPILGALIADSWLGKFKTIVSLSIVYTIGQAVISVSSINDLTDHDHDGSPNNLPLHVALSMIGLALIALGTGGIKPCVSAFGGDQFEEGQEKQRNRFFSIFYLAINAGSLLSTIITPILRVQQCGIHSQQACYPLAFGVPAALMAVALIVFVLGSGMYKKFQPQGNIMGKVAKCIRFAIKNRFRHRSKAFPKRNHWLDWAKEKYDERLISQIKIMTKVMFLYIPLPMFWALFDQQGSRWTLQATTMTGKIGTIEIQPDQMQTVNAILIVIMVPIVDAVVYPLIAKCGFNFTSLKKMTVGMFLASMAFVVAAIVQVEIDKTLPVFPSGNQVQIKVLNIGNNDMAVYFPGKNVTVAQMSQTDTFMTFDVDQLTSINVSSPGSPGVTTVAHEFEPGHRHTLLVWGPNLYRVVKDGLNQKPEKGENGIRFVSTLNEMITIKMSGKVYENVTSHSASNYQFFPSGQKDYTINTTEIAPNCSSDFKSSNLDFGSAYTYVIRSRASDGCLEVKEFEDIPPNTVNMALQIPQYFLLTCGEVVFSVTGLEFSYSQAPSNMKSVLQAGWLLTVAIGNIIVLIVAEAGHFDKQWAEYVLFASLLLVVCIIFAIMARFYTYINPAEIEAQFDEDEKKKGVGKENPYSSLEPVSQTNM
Km [14]: 240 µM
Km [15]: 160 µM
